Laboratory results taken from ChEMBL document CHEMBL1147366, “Cytotoxic and antimalarial alkaloids from the tubers of Stephania pierrei” (J Nat Prod, 1993).
In brackets after ≈: the same amount, converted by molar mass.

Assays:
[1] = Selectivity index, ED50 for human KB cells to ED50 for chloroquine-resistant Plasmodium falciparum W2; assay type: toxicity, cell-based; settings: read-out: Ratio ED50
Method in brief: (§1)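 Selectivity index is the ED50 in KB cells divided by the ED50 against the P. falciparum strain (D-6, chloroquine-sensitive; W-2, chloroquine-resistant). Parasite ED50s are expressed in ng/ml and KB ED50s in µg/ml.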

Plasmodium falciparum [2] = experiment: Antimalarial activity after 24 hrs against chloroquine-resistant Plasmodium falciparum W2 infected type A+ human erythrocytes by [3H]hypoxanthine uptake; assay type: functional; settings: read-out: ED50 (the source's name)
[3] = Selectivity index, ED50 for human KB cells to ED50 for chloroquine-sensitive Plasmodium falciparum D6; assay type: toxicity, cell-based; settings: read-out: Ratio ED50; method in brief: as §1
Plasmodium falciparum [4] = experiment: Antimalarial activity after 24 hrs against chloroquine-sensitive Plasmodium falciparum D6 infected type A+ human erythrocytes by [3H]hypoxanthine uptake; assay type: functional; settings: read-out: ED50 (the source's name)
[5] = Cytotoxicity against human U373 cells after 3 days by SRB assay; assay type: functional, U-373MG ATCC; settings: U373 MG, 72 h, read-out: ED50 (the source's name)
ZR-75-1 = experiment: Cytotoxicity against human ZR-75-1 cells after 3 days by SRB assay; assay type: functional; settings: ZR-75-1, 72 h, read-out: ED50 (the source's name)
[6] = Cytotoxicity against vinblastine-resistant human KBV1 cells after 3 days by SRB assay; assay type: functional; settings: KB-V1, 72 h, read-out: ED50 (the source's name)
P388 = experiment: Cytotoxicity against mouse P388 cells after 3 days by SRB assay; assay type: functional; settings: P388, 72 h, read-out: ED50 (the source's name)
A-431 = experiment: Cytotoxicity against human A431 cells after 3 days by SRB assay; assay type: functional; settings: A-431, 72 h, read-out: ED50 (the source's name)
[7] = Cytotoxicity against human BCA1 cells after 3 days by SRB assay; assay type: functional; settings: BCA1, 72 h, read-out: ED50 (the source's name)
SK-MEL-2 = experiment: Cytotoxicity against human SK-MEL-2 cells after 3 days by SRB assay; assay type: functional; settings: SK-MEL-2, 72 h, read-out: ED50 (the source's name)
HT-1080 = experiment: Cytotoxicity against human HT1080 cells after 3 days by SRB assay; assay type: functional; settings: HT-1080, 72 h, read-out: ED50 (the source's name)
LNCaP = experiment: Cytotoxicity against human LNCAP cells after 3 days by SRB assay; assay type: functional; settings: 72 h, read-out: ED50 (the source's name)
[8] = Cytotoxicity against human KB cells after 3 days by SRB assay; assay type: cell-based; settings: read-out: ED50
[9] = Cytotoxicity against human LUC1 cells after 3 days by SRB assay; assay type: functional; settings: LUC1, 72 h, read-out: ED50 (the source's name)
[10] = Cytotoxicity against human Col1 cells after 3 days by SRB assay; assay type: functional; settings: Col1, 72 h, read-out: ED50 (the source's name)

Row | SMILES | selectivity ratio [1] | EC50 (Plasmodium falciparum [2]) [µg/mL] | selectivity ratio [3] | EC50 (Plasmodium falciparum [4]) [µg/mL] | EC50 [5] [µg/mL] | EC50 (ZR-75-1) [µg/mL] | EC50 [6] [µg/mL] | EC50 (P388) [µg/mL] | EC50 (A-431) [µg/mL] | EC50 [7] [µg/mL] | EC50 (SK-MEL-2) [µg/mL] | EC50 (HT-1080) [µg/mL] | EC50 (LNCaP) [µg/mL] | CC50 at 72 h [8] [µg/mL] | EC50 [9] [µg/mL] | EC50 [10] [µg/mL]
1 | COc1cc2c(c(O)c1OC)[C@@H]1Cc3ccc(OC)c(OC)c3CN1CC2 | > 10 | 1.91 (≈ 5.14 µM) | > 5 | 4.34 (≈ 11.7 µM) | – | – | – | – | – | – | – | – | – | – | – | –
2 | COc1cc2c(cc1O)-c1c3c(cc4c1[C@@H](C2)N(C)CC4)OCO3 | 1 | 2.88 (≈ 8.85 µM) | 1 | 2.01 (≈ 6.18 µM) | 1.7 (≈ 5.22 µM) | 2.1 (≈ 6.45 µM) | 1.2 (≈ 3.69 µM) | 0.4 (≈ 1.23 µM) | 12.6 (≈ 38.7 µM) | 2.5 (≈ 7.68 µM) | 18.8 (≈ 57.8 µM) | 2.9 (≈ 8.91 µM) | 1.9 (≈ 5.84 µM) | 1.8 (≈ 5.53 µM) | 3.1 (≈ 9.53 µM) | 4.1 (≈ 12.6 µM)
3 | COc1ccc(C[C@H]2c3cc(O)c(OC)cc3CCN2C)cc1O [(S)-RETICULINE] | – | 4.47 (≈ 13.6 µM) | – | 4.05 (≈ 12.3 µM) | – | – | – | – | – | – | – | – | – | – | – | –
4 | c1ccc2c(c1)C[C@H]1NCCc3cc4c(c-2c31)OCO4 [ANONAINE] | 3 | 1.9 (≈ 7.16 µM) | 5 | 1.29 (≈ 4.86 µM) | 1.5 (≈ 5.65 µM) | 2.7 (≈ 10.2 µM) | 1.8 (≈ 6.78 µM) | > 5 | 4.2 (≈ 15.8 µM) | 3.3 (≈ 12.4 µM) | 15.8 (≈ 59.6 µM) | 2.4 (≈ 9.05 µM) | 2.9 (≈ 10.9 µM) | 2.6 (≈ 9.8 µM) | 1.8 (≈ 6.78 µM) | 4 (≈ 15.1 µM)
5 | COc1ccc2c(c1)C[C@H]1NCCc3cc4c(c-2c31)OCO4 | > 9 | 2.27 (≈ 7.69 µM) | 45 | 0.44 (≈ 1.49 µM) | 1.9 (≈ 6.43 µM) | 2.4 (≈ 8.13 µM) | 0.9 (≈ 3.05 µM) | 2.2 (≈ 7.45 µM) | 4.6 (≈ 15.6 µM) | 3.4 (≈ 11.5 µM) | 12.6 (≈ 42.7 µM) | 2.2 (≈ 7.45 µM) | 2.4 (≈ 8.13 µM) | 2 (≈ 6.77 µM) | 2.3 (≈ 7.79 µM) | 4.1 (≈ 13.9 µM)
6 | COc1cc2c(cc1OC)CN1CCc3cc(OC)c(OC)cc3[C@@H]1C2 [XYLOPININE] | – | > 10 | – | > 10 | – | – | – | – | – | – | – | – | – | – | – | –
7 | COc1cc2c(c(O)c1OC)CCN1Cc3c(ccc(OC)c3OC)C[C@@H]21 | > 36 | 0.55 (≈ 1.48 µM) | > 12 | 1.61 (≈ 4.33 µM) | – | – | – | – | – | – | – | – | – | – | – | –
8 | OC(c1cc(C(F)(F)F)nc2c(C(F)(F)F)cccc12)C1CCCCN1 (configuration not stated) [MEFLOQUINE] | – | 0.0016 (≈ 0.00423 µM) | – | 0.0073 (≈ 0.0193 µM) | – | – | – | – | – | – | – | – | – | – | – | –
9 | C=C[C@H]1CN2CC[C@H]1C[C@H]2[C@H](O)c1ccnc2ccc(OC)cc12 [QUININE] | > 820 | 0.0245 (≈ 0.0755 µM) | > 2130 | 0.0094 (≈ 0.029 µM) | – | – | – | – | – | – | – | – | – | – | – | –
10 | COc1c(O)cc2c3c1-c1ccccc1C[C@H]3NCC2 [(-)-ASIMILOBINE] | > 42 | 0.47 (≈ 1.76 µM) | > 21 | 0.95 (≈ 3.55 µM) | > 20 | > 20 | > 20 | > 20 | > 20 | > 20 | > 20 | > 20 | > 20 | > 20 | > 20 | > 20
11 | COc1ccc2c(c1O)-c1c(O)c(OC)cc3c1[C@H](C2)[N+](C)(C)CC3 [MAGNOFLORINE] | – | > 10 | – | > 10 | – | – | – | – | – | – | – | – | – | – | – | –
12 | COc1cc2c(cc1OC)-c1c3c(cc4c1[C@@H](C2)N(C)CC4)OCO3 | 2 | 2.55 (≈ 7.51 µM) | 4 | 1.26 (≈ 3.71 µM) | 1.5 (≈ 4.42 µM) | 2.8 (≈ 8.25 µM) | 0.9 (≈ 2.65 µM) | 0.6 (≈ 1.77 µM) | 1.7 (≈ 5.01 µM) | 2.2 (≈ 6.48 µM) | 3.8 (≈ 11.2 µM) | 1.7 (≈ 5.01 µM) | 1.9 (≈ 5.6 µM) | 1.6 (≈ 4.71 µM) | 6.1 (≈ 18 µM) | 2.1 (≈ 6.19 µM)
13 | COc1ccc2c(c1O)C(Cc1ccc(O)cc1)[N+](C)(C)CC2.[Cl-] (racemic) | – | > 10 | – | > 10 | – | – | – | – | – | – | – | – | – | – | – | –
